ChEMBL document CHEMBL1124461, “Aromatic dienoyl tetramic acids. Novel antibacterial agents with activity against anaerobes and staphylococci” (J Med Chem, 1989)
Values after ≈ are worked out from the molar mass of the structure shown.

Key:
Bacteroides fragilis [1] = test: Minimum inhibitory concentration against Bacteroides fragilis ATCC 25285; format: functional
Method in brief: (§1)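 Anaerobic MICs by 2-fold dilution in Wilkens-Chalgren broth, reported in micrograms/milliliter.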

Clostridium perfringens = test: Minimum inhibitory concentration against Clostridium perfringens ATCC 13124; format: functional
Method in brief: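 Anaerobic MIC by 2-fold dilution in Wilkens-Chalgren broth; values in µg/mL.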

[2] = tested on: Bacteroides thetaiotaomicron; test: Minimum inhibitory concentration against Bacteroides thetaiotaomicron ATCC 29741; format: functional; method in brief: as §1
Clostridioides difficile = test: Minimum inhibitory concentration against Clostridium difficile ATCC 9689; format: functional; method in brief: as §1
Staphylococcus aureus [3] = test: Minimum inhibitory concentration (MIC) against the cell line Staphylococcus aureus A5177; format: functional
Method in brief: (§2)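 Aerobic MICs by 2-fold dilution on brain–heart infusion agar, reported in micrograms/milliliter.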

[4] = tested on: Staphylococcus epidermidis; test: Minimum inhibitory concentration (MIC) against the strain Staphylococcus epidermidis 3519
Staphylococcus aureus [5] = test: Minimum inhibitory concentration (MIC) against the cell line Staphylococcus aureus ATCC 6538P; format: functional; method in brief: as §2
Streptococcus equinus = test: Minimum inhibitory concentration (MIC) against the cell line Streptococcus bovis A5169; format: functional; method in brief: as §2
Streptococcus pyogenes = test: Minimum inhibitory concentration (MIC) against the cell line Streptococcus pyogenes EES61; format: functional; method in brief: as §2
Pseudomonas aeruginosa = test: Minimum inhibitory concentration (MIC) against the cell line Pseudomonas aeruginosa A5007; format: functional; method in brief: as §2
Staphylococcus aureus [6] = test: Minimum inhibitory concentration (MIC) against the cell line Staphylococcus aureus 45; format: functional; method in brief: as §2
Escherichia coli [7] = test: Minimum inhibitory concentration (MIC) against the cell line Escherichia coli H560; format: functional; method in brief: as §2
Micrococcus luteus = test: Minimum inhibitory concentration (MIC) against the cell line Micrococcus luteus ATCC 4698; format: functional; method in brief: as §2
Staphylococcus aureus [8] = test: Minimum inhibitory concentration (MIC) against the cell line Staphylococcus aureus CMX 686B; format: functional; method in brief: as §2
Escherichia coli [9] = test: Minimum inhibitory concentration (MIC) against the cell line Escherichia coli juhl; format: functional; method in brief: as §2
[10] = molecular target: DNA-directed RNA polymerase subunit beta (Escherichia coli K-12) (UniProt P0A8V2); test: Percent inhibition at a concentration of 100 ug/mL of RNA polymerase isolated from Escherichia coli K12 (Sigma)
Staphylococcus aureus [11] = test: Compound is evaluated for cross resistance with DNA gyrase subunit A or B against Staphylococcus aureus 45; format: functional
Method in brief: (§3)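 Aerobic MIC by 2-fold dilution on brain–heart infusion agar; values in µg/mL.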

Staphylococcus aureus [12] = test: Compound is evaluated for cross resistance with DNA gyrase subunit A or B against Staphylococcus aureus 730A; format: functional; method in brief: as §3
Staphylococcus aureus [13] = test: Compound is evaluated for cross resistance with DNA gyrase subunit A or B against Staphylococcus aureus 337-113 (norfloxacin-resistant); format: functional; method in brief: as §3
Staphylococcus aureus [14] = test: Compound is evaluated for cross resistance with DNA gyrase subunit A or B against Staphylococcus aureus 45CR-1 (coumermycin resistant); format: functional; method in brief: as §3
Bacteroides fragilis [15] = test: Compound is evaluated for cross resistance with DNA gyrase subunit A or B against Bacteroides fragilis ATCC 25285; format: functional
Bacteroides fragilis [16] = test: Compound is evaluated for cross resistance with DNA gyrase subunit A or B against Bacteroides fragilis TirR (tirandamycin resistant); format: functional

DNA-directed RNA polymerase subunit beta (Escherichia coli K-12), sequence (P0A8V2 whole entry, looked up): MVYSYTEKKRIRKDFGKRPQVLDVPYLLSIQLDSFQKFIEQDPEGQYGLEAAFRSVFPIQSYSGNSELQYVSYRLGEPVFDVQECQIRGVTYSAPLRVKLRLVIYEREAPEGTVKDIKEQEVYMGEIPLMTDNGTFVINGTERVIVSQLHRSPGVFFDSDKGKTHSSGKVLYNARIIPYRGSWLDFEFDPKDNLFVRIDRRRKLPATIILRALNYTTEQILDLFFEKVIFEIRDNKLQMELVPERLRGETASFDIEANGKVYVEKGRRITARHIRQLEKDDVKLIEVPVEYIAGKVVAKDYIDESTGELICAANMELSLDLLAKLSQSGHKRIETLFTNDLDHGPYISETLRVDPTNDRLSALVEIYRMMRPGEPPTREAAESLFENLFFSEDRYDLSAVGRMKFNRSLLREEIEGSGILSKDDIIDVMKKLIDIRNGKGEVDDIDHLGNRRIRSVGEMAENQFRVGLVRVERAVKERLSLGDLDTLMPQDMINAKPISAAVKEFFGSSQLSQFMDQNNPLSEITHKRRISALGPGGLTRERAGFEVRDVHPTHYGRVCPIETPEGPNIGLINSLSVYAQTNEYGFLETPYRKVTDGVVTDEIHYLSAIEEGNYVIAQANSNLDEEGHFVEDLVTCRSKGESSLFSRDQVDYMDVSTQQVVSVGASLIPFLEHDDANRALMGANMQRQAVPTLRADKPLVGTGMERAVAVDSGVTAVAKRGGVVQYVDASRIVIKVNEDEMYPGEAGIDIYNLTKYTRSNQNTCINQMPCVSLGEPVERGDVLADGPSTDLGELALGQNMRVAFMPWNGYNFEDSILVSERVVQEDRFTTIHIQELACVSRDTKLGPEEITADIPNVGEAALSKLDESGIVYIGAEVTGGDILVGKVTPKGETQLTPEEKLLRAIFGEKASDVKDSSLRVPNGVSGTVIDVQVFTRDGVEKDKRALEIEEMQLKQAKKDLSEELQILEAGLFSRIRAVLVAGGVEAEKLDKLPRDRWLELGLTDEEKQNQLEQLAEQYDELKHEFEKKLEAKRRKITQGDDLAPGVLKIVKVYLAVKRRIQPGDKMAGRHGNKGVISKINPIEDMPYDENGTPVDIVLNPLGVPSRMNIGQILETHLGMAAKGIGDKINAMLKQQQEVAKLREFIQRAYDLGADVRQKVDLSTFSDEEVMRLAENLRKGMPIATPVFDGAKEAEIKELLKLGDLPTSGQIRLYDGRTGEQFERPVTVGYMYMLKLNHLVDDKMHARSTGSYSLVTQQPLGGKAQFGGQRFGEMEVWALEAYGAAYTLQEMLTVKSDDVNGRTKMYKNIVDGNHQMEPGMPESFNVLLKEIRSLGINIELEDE

Compound: CC(/C=C/C(O)=C1\C(=O)C2CCCN2C1=O)=C\c1ccc2ccccc2c1 (stereo not drawn)
- MIC (Bacteroides fragilis [1]): 31 µg/mL (≈ 86.2 µM)
- MIC (Clostridium perfringens): 31 µg/mL (≈ 86.2 µM)
- MIC [2]: 62 µg/mL (≈ 172 µM)
- MIC (Clostridioides difficile): 16 µg/mL (≈ 44.5 µM)

Compound: CC(/C=C/C(O)=C1\C(=O)CNC1=O)=C\c1cccc2ccccc12
- MIC (Staphylococcus aureus [3]): 3.1 µg/mL (≈ 9.71 µM)
- MIC (Bacteroides fragilis [1]): 1 µg/mL (≈ 3.13 µM)
- MIC (Clostridium perfringens): 1 µg/mL (≈ 3.13 µM)
- MIC [4]: 6.2 µg/mL (≈ 19.4 µM)
- MIC (Staphylococcus aureus [5]): 3.1 µg/mL (≈ 9.71 µM)
- MIC [2]: 1 µg/mL (≈ 3.13 µM)
- MIC (Streptococcus equinus): 6.2 µg/mL (≈ 19.4 µM)
- MIC (Streptococcus pyogenes): 12.5 µg/mL (≈ 39.1 µM)
- MIC (Pseudomonas aeruginosa): 100 µg/mL (≈ 313 µM)
- MIC (Staphylococcus aureus [6]): 3.1 µg/mL (≈ 9.71 µM)
- MIC (Escherichia coli [7]): > 100 µg/mL
- MIC (Micrococcus luteus): 12.5 µg/mL (≈ 39.1 µM)
- MIC (Staphylococcus aureus [8]): 3.1 µg/mL (≈ 9.71 µM)
- MIC (Escherichia coli [9]): 100 µg/mL (≈ 313 µM)
- MIC (Clostridioides difficile): 1 µg/mL (≈ 3.13 µM)

Compound: CC(/C=C/C(O)=C1\C(=O)CN(C)C1=O)=C\C(C)C
- MIC (Bacteroides fragilis [1]): 31 µg/mL (≈ 124 µM)
- MIC (Clostridium perfringens): 31 µg/mL (≈ 124 µM)
- MIC [2]: 62 µg/mL (≈ 249 µM)
- MIC (Clostridioides difficile): 31 µg/mL (≈ 124 µM)

Compound: CC(/C=C/C(=O)C1=C(O)CN(C)C1=O)=C\c1cccc2ccccc12
- MIC (Staphylococcus aureus [3]): 3.1 µg/mL (≈ 9.3 µM)
- MIC (Bacteroides fragilis [1]): < 0.5 µg/mL
- MIC (Clostridium perfringens): < 0.5 µg/mL
- MIC [4]: 3.1 µg/mL (≈ 9.3 µM)
- MIC (Staphylococcus aureus [5]): 3.1 µg/mL (≈ 9.3 µM)
- MIC [2]: 2 µg/mL (≈ 6 µM)
- MIC (Streptococcus equinus): 50 µg/mL (≈ 150 µM)
- MIC (Streptococcus pyogenes): 12.5 µg/mL (≈ 37.5 µM)
- MIC (Pseudomonas aeruginosa): > 100 µg/mL
- MIC (Staphylococcus aureus [6]): 3.1 µg/mL (≈ 9.3 µM)
- MIC (Escherichia coli [7]): > 100 µg/mL
- MIC (Micrococcus luteus): 6.2 µg/mL (≈ 18.6 µM)
- MIC (Staphylococcus aureus [8]): 3.1 µg/mL (≈ 9.3 µM)
- MIC (Escherichia coli [9]): > 100 µg/mL
- MIC (Clostridioides difficile): < 0.5 µg/mL

Compound: CC(/C=C/C(O)=C1\C(=O)CN(C)C1=O)=C\C(C)C1CCCCC1 (stereo not drawn)
- MIC (Bacteroides fragilis [1]): 8 µg/mL (≈ 25.2 µM)
- MIC (Clostridium perfringens): 2 µg/mL (≈ 6.3 µM)
- MIC [2]: 62 µg/mL (≈ 195 µM)
- MIC (Clostridioides difficile): 2 µg/mL (≈ 6.3 µM)

Compound: CC(/C=C/C(=O)C1=C(O)CN(C)C1=O)=C\c1cnc2ccccc2c1
- MIC (Bacteroides fragilis [1]): 2 µg/mL (≈ 5.98 µM)
- MIC (Clostridium perfringens): 2 µg/mL (≈ 5.98 µM)
- MIC [2]: 4 µg/mL (≈ 12 µM)
- MIC (Clostridioides difficile): 2 µg/mL (≈ 5.98 µM)

Compound: CCCCCCCCCCC/C=C(C)/C=C/C(O)=C1\C(=O)CN(C)C1=O
- MIC (Bacteroides fragilis [1]): 125 µg/mL (≈ 346 µM)
- MIC (Clostridium perfringens): 31 µg/mL (≈ 85.7 µM)
- MIC [2]: 125 µg/mL (≈ 346 µM)
- MIC (Clostridioides difficile): 4 µg/mL (≈ 11.1 µM)

Compound: COc1ccc(/C=C(C)/C=C/C(O)=C2\C(=O)CN(C)C2=O)c2ccccc12
- MIC (Bacteroides fragilis [1]): 62 µg/mL (≈ 171 µM)
- MIC (Clostridium perfringens): 2 µg/mL (≈ 5.5 µM)
- MIC [2]: 125 µg/mL (≈ 344 µM)
- MIC (Clostridioides difficile): 4 µg/mL (≈ 11 µM)

Compound: CC(/C=C/C(=O)C1=C(O)CN(C)C1=O)=C\C1CCCCC1
- MIC (Bacteroides fragilis [1]): 8 µg/mL (≈ 27.6 µM)
- MIC (Clostridium perfringens): 4 µg/mL (≈ 13.8 µM)
- MIC [2]: 8 µg/mL (≈ 27.6 µM)
- MIC (Clostridioides difficile): 4 µg/mL (≈ 13.8 µM)

Compound: CC(/C=C/C(O)=C1\C(=O)CNC1=O)=C\c1ccccc1
- MIC (Bacteroides fragilis [1]): 4 µg/mL (≈ 14.9 µM)
- MIC (Clostridium perfringens): 8 µg/mL (≈ 29.7 µM)
- MIC [2]: 4 µg/mL (≈ 14.9 µM)
- inhibition [10]: 4.5%
- MIC (Clostridioides difficile): 4 µg/mL (≈ 14.9 µM)

Compound: CN1CCN(c2cc3c(cc2F)c(=O)c(C(=O)O)cn3-c2ccc(F)cc2)CC1 [DIFLOXACIN]
- MIC (Staphylococcus aureus [11]): 0.25 µg/mL (≈ 0.626 µM)
- MIC (Staphylococcus aureus [12]): 0.25 µg/mL (≈ 0.626 µM)
- MIC (Staphylococcus aureus [13]): 4 µg/mL (≈ 10 µM)
- MIC (Staphylococcus aureus [14]): 0.25 µg/mL (≈ 0.626 µM)

Compound: CC(/C=C/C(=O)C1=C(O)CN(C)C1=O)=C\c1ccc2ccccc2c1
- MIC (Staphylococcus aureus [3]): 1.56 µg/mL (≈ 4.68 µM)
- MIC (Bacteroides fragilis [1]): < 0.5 µg/mL
- MIC (Clostridium perfringens): 2 µg/mL (≈ 6 µM)
- MIC [4]: 1.56 µg/mL (≈ 4.68 µM)
- MIC (Staphylococcus aureus [5]): 1.56 µg/mL (≈ 4.68 µM)
- MIC (Bacteroides fragilis [15]): 0.5 µg/mL (≈ 1.5 µM)
- MIC [2]: 31 µg/mL (≈ 93 µM)
- MIC (Staphylococcus aureus [11]): 0.25 µg/mL (≈ 0.75 µM)
- MIC (Staphylococcus aureus [12]): 0.25 µg/mL (≈ 0.75 µM)
- MIC (Bacteroides fragilis [16]): 0.5 µg/mL (≈ 1.5 µM)
- MIC (Staphylococcus aureus [13]): 0.25 µg/mL (≈ 0.75 µM)
- MIC (Streptococcus equinus): 200 µg/mL (≈ 600 µM)
- MIC (Streptococcus pyogenes): 50 µg/mL (≈ 150 µM)
- inhibition [10]: 12.3%
- MIC (Pseudomonas aeruginosa): 100 µg/mL (≈ 300 µM)
- MIC (Staphylococcus aureus [14]): 0.25 µg/mL (≈ 0.75 µM)
- MIC (Staphylococcus aureus [6]): 1.56 µg/mL (≈ 4.68 µM)
- MIC (Escherichia coli [7]): 200 µg/mL (≈ 600 µM)
- MIC (Micrococcus luteus): 1.56 µg/mL (≈ 4.68 µM)
- MIC (Staphylococcus aureus [8]): 1.56 µg/mL (≈ 4.68 µM)
- MIC (Escherichia coli [9]): 200 µg/mL (≈ 600 µM)
- MIC (Clostridioides difficile): < 0.5 µg/mL

Compound: CN1CC(O)=C(C(=O)/C=C/C=C/c2ccccc2)C1=O
- MIC (Bacteroides fragilis [1]): 62 µg/mL (≈ 230 µM)
- MIC (Clostridium perfringens): 125 µg/mL (≈ 464 µM)
- MIC [2]: 62 µg/mL (≈ 230 µM)
- MIC (Clostridioides difficile): 16 µg/mL (≈ 59.4 µM)

Compound: CC(/C=C/C(=O)C1=C(O)CN(C)C1=O)=C\C1CCc2ccccc2C1 (stereo not drawn)
- MIC (Bacteroides fragilis [1]): 125 µg/mL (≈ 370 µM)
- MIC (Clostridium perfringens): 125 µg/mL (≈ 370 µM)
- MIC [2]: 62 µg/mL (≈ 184 µM)
- MIC (Clostridioides difficile): 125 µg/mL (≈ 370 µM)

Compound: CN1CC(O)=C(C(=O)/C=C/C(Br)=C/c2ccccc2)C1=O
- MIC (Bacteroides fragilis [1]): 16 µg/mL (≈ 46 µM)
- MIC (Clostridium perfringens): 8 µg/mL (≈ 23 µM)
- MIC [2]: 16 µg/mL (≈ 46 µM)
- MIC (Clostridioides difficile): 16 µg/mL (≈ 46 µM)

Compound: O=C(/C=C/C=C/c1ccccc1)C1=C(O)CNC1=O
- MIC (Bacteroides fragilis [1]): 50 µg/mL (≈ 196 µM)
- MIC (Clostridium perfringens): 25 µg/mL (≈ 97.9 µM)
- MIC [2]: 50 µg/mL (≈ 196 µM)
- MIC (Clostridioides difficile): 25 µg/mL (≈ 97.9 µM)

Compound: O=C(/C=C/C(Br)=C/c1ccccc1)C1=C(O)CNC1=O
- MIC (Bacteroides fragilis [1]): 8 µg/mL (≈ 23.9 µM)
- MIC (Clostridium perfringens): 31 µg/mL (≈ 92.8 µM)
- MIC [2]: 8 µg/mL (≈ 23.9 µM)
- inhibition [10]: 7.3%
- MIC (Clostridioides difficile): 8 µg/mL (≈ 23.9 µM)

Compound: CC(/C=C/C(=O)C1=C(O)CN(C)C1=O)=C\c1ccc(-c2ccccc2)cc1
- MIC (Bacteroides fragilis [1]): 8 µg/mL (≈ 22.3 µM)
- MIC (Clostridium perfringens): 31 µg/mL (≈ 86.2 µM)
- MIC [2]: 125 µg/mL (≈ 348 µM)
- MIC (Clostridioides difficile): ≤ 0.5 µg/mL

Compound: CCC[C@@H]1C[C@@H](C(=O)N[C@@H]([C@H]2O[C@H](SC)[C@H](O)[C@@H](O)[C@H]2O)[C@H](C)Cl)N(C)C1 [CLINDAMYCIN]
- MIC (Bacteroides fragilis [1]): 2 µg/mL (≈ 4.71 µM)
- MIC (Clostridium perfringens): < 0.5 µg/mL
- MIC [2]: 8 µg/mL (≈ 18.8 µM)
- MIC (Clostridioides difficile): 1 µg/mL (≈ 2.35 µM)
